From ChEMBL document CHEMBL1268844, “Synthesis of novel 3-amino and 29-hydroxamic acid derivatives of glycyrrhetinic acid as selective 11β-hydroxysteroid dehydrogenase 2 inhibitors” (Bioorg Med Chem, 2010) come the findings set out here.

Assay [1] addresses T1, 11-beta-hydroxysteroid dehydrogenase 1 (Homo sapiens, UniProt P28845). Put plainly: Inhibition of human recombinant 11beta-HSD1 expressed in HEK293 cells assessed as conversion of [1,2-3H]-cortisone to cortisol by scintillation counting. The assay is classed as cell-based.
Target sequence in this assay (P28845 whole entry): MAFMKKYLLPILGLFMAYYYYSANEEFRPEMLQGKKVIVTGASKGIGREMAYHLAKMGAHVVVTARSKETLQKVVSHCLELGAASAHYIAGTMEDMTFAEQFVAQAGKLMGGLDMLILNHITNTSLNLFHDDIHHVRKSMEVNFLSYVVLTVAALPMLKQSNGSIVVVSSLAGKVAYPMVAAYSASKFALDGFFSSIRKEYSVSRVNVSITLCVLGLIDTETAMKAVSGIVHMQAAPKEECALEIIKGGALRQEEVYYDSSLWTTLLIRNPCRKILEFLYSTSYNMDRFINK
Assay [2] addresses T2, 11-beta-hydroxysteroid dehydrogenase type 2 (Homo sapiens, UniProt P80365).
T2 sequence (P80365 whole entry): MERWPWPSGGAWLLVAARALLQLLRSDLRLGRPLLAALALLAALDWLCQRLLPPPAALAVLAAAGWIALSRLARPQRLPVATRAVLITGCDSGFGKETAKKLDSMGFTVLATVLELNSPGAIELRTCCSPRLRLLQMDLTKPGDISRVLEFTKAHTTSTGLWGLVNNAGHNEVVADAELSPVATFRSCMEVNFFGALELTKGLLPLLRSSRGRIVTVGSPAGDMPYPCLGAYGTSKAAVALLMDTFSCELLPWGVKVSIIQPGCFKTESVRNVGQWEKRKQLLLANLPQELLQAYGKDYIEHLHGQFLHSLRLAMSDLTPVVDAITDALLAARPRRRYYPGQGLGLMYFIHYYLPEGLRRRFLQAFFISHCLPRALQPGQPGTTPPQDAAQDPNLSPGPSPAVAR
Put plainly: Inhibition of human recombinant 11beta-HSD2 expressed in HEK293 cells assessed as conversion of [1,2,6,7-3H]-cortisol to cortisone by scintillation counting. The class given is cell-based.

A short description of assay [3]: Selectivity ratio of IC50 for human recombinant 11beta-HSD2 to IC50 for human recombinant 11beta-HSD1.
The target in assay [4] is T3, 11-beta-hydroxysteroid dehydrogenase type 2 (Homo sapiens) (UniProt P80365).
T3 sequence (whole entry): T2 sequence (P80365 whole entry)
Put plainly: Inhibition of human recombinant 11beta-HSD2 expressed in HEK293 cells assessed as residual conversion of [1,2,6,7-3H]-cortisol to cortisone at 0.2 uM by scintillation counting. The class given is cell-based. The method, boiled down: (§1)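 HEK-293 cells transfected with pcDNA3 encoding human enzyme carrying C-terminal FLAG tag. Compounds diluted from DMSO stocks, used immediately, screened at final 200 nM. Reactions stopped with methanol containing 2 mM unlabeled cortisone and cortisol. Steroids separated by TLC, then scintillation counting; readout is residual substrate conversion.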

In assay [5] the target is T1, 11-beta-hydroxysteroid dehydrogenase 1. Put plainly: Inhibition of human recombinant 11beta-HSD1 expressed in HEK293 cells assessed as residual conversion of [1,2-3H]-cortisone to cortisol at 0.2 uM by scintillation counting. The assay is classed as cell-based. The method, boiled down:
as §1
Target sequence in this assay (P28845 whole entry, looked up): as the sequence (P28845 whole entry) above

Molecules are shown by their SMILES.

Usually IC50 stands for the concentration that gives 50% inhibition. Turning to `CC(=O)O[C@H]1CC[C@]2(C)[C@H]3C(=O)C=C4[C@@H]5C[C@@](C)(C(=O)NO)CC[C@]5(C)CC[C@@]4(C)[C@]3(C)CC[C@H]2C1(C)C`, the IC50 in assay [1] was 626 nM.

In the case of `CC(=O)N[C@H]1CC[C@]2(C)[C@H]3C(=O)C=C4[C@@H]5C[C@@](C)(C(=O)O)CC[C@]5(C)CC[C@@]4(C)[C@]3(C)CC[C@H]2C1(C)C`, the IC50 came to 458 nM in assay [2] and 825 nM in assay [1].

Regarding `CONC(=O)[C@@]1(C)CC[C@]2(C)CC[C@]3(C)C(=CC(=O)[C@@H]4[C@@]5(C)CC[C@H](O)C(C)(C)[C@@H]5CC[C@]43C)[C@@H]2C1`, the IC50 is 2130 nM in assay [2] and 929 nM in assay [1]. Moreover, in assay [3], the Ratio amounted to 0.4.

Take `CC1(C)[C@H](NS(=O)(=O)C(F)(F)F)CC[C@]2(C)[C@H]3C(=O)C=C4[C@@H]5C[C@@](C)(C(=O)O)CC[C@]5(C)CC[C@@]4(C)[C@]3(C)CC[C@@H]12`: the Activity in assay [4] worked out at 50%; in assay [5], 99%.

`CON[C@@H]1CC[C@]2(C)[C@H]3C(=O)C=C4[C@@H]5C[C@@](C)(C(=O)O)CC[C@]5(C)CC[C@@]4(C)[C@]3(C)CC[C@H]2C1(C)C`: the Activity in assay [4] came out at 5%; in assay [5], 43%. Further, the results for the IC50 in assay [2] and in assay [1] were 4.9 nM and 61.9 nM, respectively.

On to `CON[C@H]1CC[C@]2(C)[C@H]3C(=O)C=C4[C@@H]5C[C@@](C)(C(=O)N(C)O)CC[C@]5(C)CC[C@@]4(C)[C@]3(C)CC[C@H]2C1(C)C`, for which the Activity in assay [4] is 30%; in assay [5], 93%.

Consider `CC1(C)[C@@H](NS(C)(=O)=O)CC[C@]2(C)[C@H]3C(=O)C=C4[C@@H]5C[C@@](C)(C(=O)O)CC[C@]5(C)CC[C@@]4(C)[C@]3(C)CC[C@@H]12`, for which the Activity came to 4% in assay [4] and 58% in assay [5].

Turning to `CC1(C)[C@H](NS(C)(=O)=O)CC[C@]2(C)[C@H]3C(=O)C=C4[C@@H]5C[C@@](C)(C(=O)O)CC[C@]5(C)CC[C@@]4(C)[C@]3(C)CC[C@@H]12`, the Activity in assay [4] came to 4%; in assay [5], 32%.

On to `CC(=O)N[C@H]1CC[C@]2(C)[C@H]3C(=O)C=C4[C@@H]5C[C@@](C)(C(=O)N(C)O)CC[C@]5(C)CC[C@@]4(C)[C@]3(C)CC[C@H]2C1(C)C`, for which the Activity worked out at 4% in assay [4] and 72% in assay [5].

For the compound `CC1(C)[C@@H](O)CC[C@]2(C)[C@H]3C(=O)C=C4[C@@H]5C[C@@](C)(C(=O)NO)CC[C@]5(C)CC[C@@]4(C)[C@]3(C)CC[C@@H]12`, in assay [1], the concentration for half-maximal inhibition (IC50) turned out to be 1160 nM.

`C=CCONC(=O)[C@@]1(C)CC[C@]2(C)CC[C@]3(C)C(=CC(=O)[C@@H]4[C@@]5(C)CC[C@H](OC(C)=O)C(C)(C)[C@@H]5CC[C@]43C)[C@@H]2C1`: the figures for the Activity in assay [4] and in assay [5] were 84% and 99%, respectively.

With `CO/N=C1\CC[C@]2(C)[C@H]3C(=O)C=C4[C@@H]5C[C@@](C)(C(=O)O)CC[C@]5(C)CC[C@@]4(C)[C@]3(C)CC[C@H]2C1(C)C`, in assay [1], the IC50 is 1510 nM.

For the compound `CC1(C)[C@@H](NS(=O)(=O)C(F)(F)F)CC[C@]2(C)[C@H]3C(=O)C=C4[C@@H]5C[C@@](C)(C(=O)O)CC[C@]5(C)CC[C@@]4(C)[C@]3(C)CC[C@@H]12`, the Activity was 22% in assay [4] and 87% in assay [5].

Turning to `CN(O)C(=O)[C@@]1(C)CC[C@]2(C)CC[C@]3(C)C(=CC(=O)[C@@H]4[C@@]5(C)CC[C@H](O)C(C)(C)[C@@H]5CC[C@]43C)[C@@H]2C1`, the Activity stood at 7% in assay [4] and 71% in assay [5].

As to `CN(O)C(=O)[C@@]1(C)CC[C@]2(C)CC[C@]3(C)C(=CC(=O)[C@@H]4[C@@]5(C)CC[C@H](NS(=O)(=O)C(F)(F)F)C(C)(C)[C@@H]5CC[C@]43C)[C@@H]2C1`, the values for the Activity in assay [4] and in assay [5] were 44% and 71%, respectively.

In the case of `CC1(C)C(=O)CC[C@]2(C)[C@H]3C(=O)C=C4[C@@H]5C[C@@](C)(C(=O)O)CC[C@]5(C)CC[C@@]4(C)[C@]3(C)CC[C@@H]12`, the half-inhibitory concentration (IC50) in assay [1] was 619 nM.

In the case of `CN(O)C(=O)[C@@]1(C)CC[C@]2(C)CC[C@]3(C)C(=CC(=O)[C@@H]4[C@@]5(C)CC[C@@H](NS(=O)(=O)C(F)(F)F)C(C)(C)[C@@H]5CC[C@]43C)[C@@H]2C1`, the Activity worked out at 82% in assay [4] and 88% in assay [5].

As to `CON[C@H]1CC[C@]2(C)[C@H]3C(=O)C=C4[C@@H]5C[C@@](C)(C(=O)O)CC[C@]5(C)CC[C@@]4(C)[C@]3(C)CC[C@H]2C1(C)C`, the Activity in assay [4] is 2%; in assay [5] it was 33%. The IC50 in assay [2] worked out at 14.5 nM; in assay [1] it was 42.7 nM.

As for `CC(=O)O[C@H]1CC[C@]2(C)[C@H]3C(=O)C=C4[C@@H]5C[C@@](C)(C(=O)N(O)C(C)(C)C)CC[C@]5(C)CC[C@@]4(C)[C@]3(C)CC[C@H]2C1(C)C`, the results for the Activity in assay [4] and in assay [5] were 85% and 86%, respectively.

In the case of `CON(C)C(=O)[C@@]1(C)CC[C@]2(C)CC[C@]3(C)C(=CC(=O)[C@@H]4[C@@]5(C)CC[C@H](OC(C)=O)C(C)(C)[C@@H]5CC[C@]43C)[C@@H]2C1`, the values for the Activity in assay [4] and in assay [5] were 72% and 95%, respectively.
